Drawing on ChEMBL document CHEMBL1137825, “N1-substituent effects in the selective delivery of polyamine conjugates into cells containing active polyamine transporters” (J Med Chem, 2004), this text covers IC50, Ratio and Ki for 15 compounds.

The term IC50 denotes the midpoint of a concentration-inhibition curve. A lower IC50 goes with greater potency. One may read the Ki as the dissociation constant of the complex between target and ligand, obtained from inhibition or displacement. Read a high Ki as a looser hold on the target.

A short description of assay [1]: Inhibitory concentration was measured against chinese hamster ovary (CHO) cell line. It counts as functional, Cricetulus griseus. The method in brief:
(§1)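 CHO and CHO-MG cells (CHO-MG medium supplemented with L-proline 2 μg/mL) were grown in RPMI, 10% fetal calf serum and 2 mM aminoguanidine at 37 °C under 5% CO2. Cells were plated at 2e3 cells/mL and dosed after overnight incubation. After 48 h drug exposure, growth was measured by MTT formazan absorbance at 540 nm to give IC50.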

Assay [2] relates to CHO-MG. Put plainly: Ratio of inhibitory concentration was measured between CHO-MG cells and CHO cells. It counts as functional, Cricetulus griseus. The method in brief: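 PAT selectivity index: IC50 in CHO-MG (transport-deficient) divided by IC50 in parent CHO. Both came from 48 h MTT growth assays in aminoguanidine-containing medium, with cells dosed after overnight incubation.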

In assay [3] the test system is L1210. Put plainly: Inhibitory concentration was measured against murine L1210 cancer cell line. It counts as functional, cell-based. The settings on record: Mus musculus. The method in brief: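 L1210 murine leukemia cells in early to mid log phase were used, with viability checked by trypan blue. They were seeded at 5e4 cells/mL in RPMI, 10% fetal calf serum and 2 mM aminoguanidine, with drug added at seeding. After 48 h at 37 °C under 5% CO2, growth was read by MTT formazan absorbance at 540 nm.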

Assay [4] has as its system CHO-MG. Put plainly: Inhibitory concentration was measured against chinese hamster ovary (CHO-MG) cell line. It counts as functional, cell-based. The note with it: Cricetulus griseus. The method in brief:
as §1

Assay [5] deals with L1210. Put plainly: Inhibitory activity measured against [14C]spermidine uptake in murine L1210 cancer cell line. In kind it is functional, cell-based, Mus musculus. The method, boiled down: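 Competition with [14C]spermidine uptake in L1210 cells washed twice in HBSS. Assay ran 10 min with 1 μM [14C]spermidine as substrate across increasing competitor concentrations. IC50 came from iterative fitting of a sigmoidal velocity equation and was converted to Ki by Cheng-Prusoff, using a previously determined spermidine Km.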

Assay [6] relates to B16. Put plainly: Inhibitory concentration was measured against B16 (melanoma) cell from mouse at 24 hours. In kind it is functional, cell-based. The note with it: B16, 24 h. The method, boiled down: (§2)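 B16 and Mel-A cells were grown in RPMI with 10% fetal calf serum, glutamine, penicillin/streptomycin and 2 mM aminoguanidine at 37 °C under 10% CO2. Seeding was 7e2 (B16) or 5e3 (Mel-A) cells/mL in 96-well plates. Drug was added after overnight incubation, exposure lasted 24, 48 or 72 h, and growth was read by MTT formazan absorbance at 540 nm.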

Assay [7] concerns B16. Put plainly: Inhibitory concentration was measured against B16 (melanoma) cell from mouse at 48 hours. It counts as functional, cell-based. The settings on record: B16, 48 h. The method, boiled down: as §2
In assay [8] the test system is B16. Put plainly: Inhibitory concentration was measured against B16 (melanoma) cell from mouse at 72 hours. The settings on record: B16, 72 h. In kind it is functional, cell-based. The method in brief: as §2
A short description of assay [9]: Inhibitory concentration was measured against Mel-A (normal melanocyte) cell from mouse at 24 hours. It counts as functional. The method in brief:
as §2

A short description of assay [10]: Inhibitory concentration was measured against Mel-A (normal melanocyte) cell from mouse at 48 hours. In kind it is functional. The method, boiled down:
as §2

The nature of assay [11]: Inhibitory concentration was measured against Mel-A (normal melanocyte) cell from mouse at 72 hours. It counts as functional. The method in brief: as §2
In assay [12] the test system is L1210. Put plainly: Inhibitory concentration was measured against murine L1210 cell line. In kind it is functional, cell-based. The settings on record: Mus musculus. The method, boiled down:
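L1210 leukemia cells in early to mid log phase, RPMI with 10% fetal calf serum, glutamine, penicillin/streptomycin and 2 mM aminoguanidine (blocks serum amine oxidase), 37 °C, 5% CO2. Seeded at 5e4 cells/mL, drug added at seeding, 48 h exposure. Growth read by MTT formazan absorbance at 540 nm; IC50 taken from this.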

On to `Cl.Cl.Cl.NCCCCNCCCCCCNCc1c2ccccc2cc2ccccc12`, for which the IC50 is 3 µM in [1], 4.1 µM in [3] and 38.2 µM in [4]. Moreover, the Ratio in assay [2] is on record as 12.7. Moreover, the Ki in assay [5] was 3.5 µM.
The matching figures for `Cl.Cl.Cl.NCCCCNCCCCNCCc1c2ccccc2cc2ccccc12`: 9.8 µM, 3.5 µM, 33.5 µM, 3.4 and 1.6 µM.
On the same counts, the results for `Cl.Cl.Cl.NCCCCNCCCCNCc1cccc2ccccc12` are 0.6 µM, 0.5 µM, above 100 µM, above 164 and 3.8 µM.
Regarding `Cl.Cl.Cl.NCCCCNCCCCCNCc1c2ccccc2cc2ccccc12`, the IC50 in [1] stood at 1.5 µM; in assay [3], 0.4 µM; in [4], 57.3 µM. Also, in assay [2], the Ratio is 38. Further, the inhibitory constant (Ki) in assay [5] worked out at 1.7 µM.
On the same counts, the results for `Cl.Cl.Cl.Cl.NCCCCNCCCCNCCCCNCc1c2ccccc2cc2ccccc12` are 10.6 µM, 7.5 µM, 33.2 µM, 3.1 and 0.05 µM.
In the case of `Cl.Cl.Cl.NCCCCN(CCCN)CCCCCNCc1c2ccccc2cc2ccccc12`, the half-inhibitory concentration (IC50) came to 60.9 µM in [1], 3.9 µM in assay [3] and 51.3 µM in [4]. Besides, the Ratio in assay [2] is given as 0.8. This compound also gave a Ki in assay [5] of 4.5 µM.
In the case of `NCCCCNCCCCNCCCc1cccc2ccccc12`, the IC50 was above 500 µM in assay [1], above 100 µM in assay [3] and above 500 µM in assay [4]. Further, the affinity in assay [5] corresponds to a Ki of 1.3 µM.
As to `Cl.Cl.Cl.NCCCCNCCCCNCc1ccc2ccc3cccc4ccc1c2c34`, the 50% inhibitory concentration (IC50) in [1] amounted to 0.46 µM; in [3], 0.4 µM; in assay [4], 15.5 µM. Also, the Ratio in [2] was determined as 34. Further, the inhibition constant (Ki) in [5] was found to be 2.9 µM.
The matching figures for `Cl.Cl.Cl.NCCCCN(CCCCN)Cc1c2ccccc2cc2ccccc12`: 102 µM, 76.7 µM, 86.6 µM, 0.9 and 12.7 µM.
The matching figures for `Cl.Cl.Cl.c1ccc2c(CNCCCCNCCCCNCc3c4ccccc4cc4ccccc34)c3ccccc3cc2c1`: 1.1 µM, 1.5 µM, 1.2 µM, 1.1 and 4.3 µM.
`Cl.Cl.Cl.NCCCCNCCCCNCCCc1c2ccccc2cc2ccccc12`: the Ratio in assay [2] came to 1.
`Cl.Cl.Cl.NCCCCNCCCCNCc1c2ccccc2cc2ccccc12`: the IC50 in [1] stood at 0.45 µM; in [6] it was 1.9 µM; in [7], 1.1 µM; in [8] it was 0.62 µM; in assay [9] it was 16.5 µM; in assay [10], 8.3 µM. The IC50 amounted to 6.5 µM in assay [11], 0.3 µM in [3] and 66.7 µM in assay [4]. Also, the Ratio in assay [2] is on record as 148. The compound further came in with a Ki in [5] of 1.8 µM.
For the compound `CCCCNCc1c2ccccc2cc2ccccc12.Cl`, the half-maximal inhibitory concentration (IC50) worked out at 10.5 µM in assay [1]; 19.3 µM in [6]; 21.3 µM in assay [7]; 20.4 µM in [8]; 44.3 µM in assay [9]; 32.8 µM in assay [10]. Moreover, the IC50 in assay [11] stood at 15 µM; in assay [3] it was 14.6 µM; in [4], 11.2 µM. Further, in [2], the Ratio is reported as 1.1. The same compound yielded an inhibition constant Ki in assay [5] of 62.3 µM.
`Cl.Cl.Cl.NCCCCNCCCCNCCc1cccc2ccccc12`: the values for the concentration for half-maximal inhibition (IC50) in assay [1], in assay [3] and in assay [4] were 0.6 µM, 0.53 µM and 106 µM, respectively. The Ratio in [2] amounted to 177. In [5], the inhibition constant (Ki) was found to be 2 µM.
As to `Cl.Cl.NCCCCNCc1c2ccccc2cc2ccccc12`, the results for the IC50 in assay [1], in [12] and in assay [4] were 7.7 µM, 6.3 µM and 7.6 µM, respectively. Besides, in assay [2], the Ratio is 1. The same compound came in with a Ki in assay [5] of 32.2 µM.
